In ChEMBL document CHEMBL1132588, “Synthesis, CoMFA analysis, and receptor docking of 3,5-diacyl-2, 4-dialkylpyridine derivatives as selective A3 adenosine receptor antagonists” (J Med Chem, 1999):

Key:
Adenosine receptor A2a = Adenosine receptor A2a (Rattus norvegicus, UniProt P30543); experiment: Inhibition of [3H]-CGS- 21680 binding to Adenosine A2A receptor in rat striatal membranes.; format: cell membranes, Membrane
Adenosine receptor A1 = molecular target: T1, Adenosine receptor A1 (Rattus norvegicus, UniProt P25099); experiment: (§1) Displacement of specific [3H]-CGS- 21680R-PIA binding to Adenosine A1 receptor in rat brain membranes.; format: cell membranes; settings: in the assay text read “[3H]R-PIA” for “[3H]-CGS- 21680R-PIA”
T1 sequence (P25099 whole entry): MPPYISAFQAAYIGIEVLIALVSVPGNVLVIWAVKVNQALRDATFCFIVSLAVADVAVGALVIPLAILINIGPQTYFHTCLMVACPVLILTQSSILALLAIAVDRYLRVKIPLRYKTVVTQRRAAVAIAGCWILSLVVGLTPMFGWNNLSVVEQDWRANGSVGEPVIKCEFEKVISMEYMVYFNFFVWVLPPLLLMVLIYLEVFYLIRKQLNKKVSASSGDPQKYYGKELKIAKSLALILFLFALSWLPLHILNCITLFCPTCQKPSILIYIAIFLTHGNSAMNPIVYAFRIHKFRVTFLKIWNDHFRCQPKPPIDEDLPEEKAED
Procedure, shortened: (§2)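 A1 binding used [3H]R-PIA on rat cerebral cortex membranes. Adenosine deaminase (3 units/mL) was included in membrane preparation, in a 30 min preincubation at 30 °C, and throughout radioligand incubation. Competitors were DMSO stocks diluted in buffer, with DMSO never above 2%.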

[1] = molecular target: T2, Adenosine receptor A3 (Homo sapiens) (UniProt P0DMS8); experiment: (§3) Displacement of specific [125 I]AB-MECA binding at human Adenosine A3 receptor expressed in HEK cells; format: cell-based; settings: HEK293; concentration not given here
T2 sequence (whole entry): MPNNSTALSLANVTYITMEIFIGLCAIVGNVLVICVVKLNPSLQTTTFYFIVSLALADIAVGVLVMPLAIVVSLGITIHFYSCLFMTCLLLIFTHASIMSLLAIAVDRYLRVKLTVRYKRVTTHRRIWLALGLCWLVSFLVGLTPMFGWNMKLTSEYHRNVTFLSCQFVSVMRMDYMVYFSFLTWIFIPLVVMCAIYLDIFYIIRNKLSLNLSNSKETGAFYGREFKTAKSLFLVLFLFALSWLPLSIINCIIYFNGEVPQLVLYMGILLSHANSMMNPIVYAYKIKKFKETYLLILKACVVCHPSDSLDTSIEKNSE
Procedure, shortened: (§4)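 Membranes from HEK-293 cells stably expressing human A3 receptor (clone HS-21a), or from CHO cells stably expressing rat A3 receptor (rat: n = 3-5), in 50 mM Tris, 10 mM Mg2+, 1 mM EDTA, pH 8.0. Membranes at 0.3 mg protein/mL with [125I]AB-MECA at 0.3 nM final. Nonspecific binding defined with R-PIA. Competitors were dissolved in DMSO (≤2% final) and tested at ≥5 concentrations spanning 3 log units. Bound ligand was separated by GF/B filtration with three buffer rinses; Ki was derived.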

[2] = molecular target: T2, Adenosine receptor A3 (Homo sapiens); experiment: as §3; format: cell-based; settings: HEK293
Rattus norvegicus [3] = species on record: Rattus norvegicus; experiment: Ratio of binding affinities for rat A1 receptor against human A3 receptor, [Ki(rA1) / Ki (hA3)].
Procedure, shortened: (§5)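 Ratio of Ki values from binding assays. For A3, [125I]AB-MECA (final 0.3 nM) bound membranes of HEK-293 cells expressing human A3 (clone HS-21a) or CHO cells expressing rat A3, in Tris/Mg2+/EDTA buffer at pH 8.0. For rat A1, [3H]R-PIA bound cerebral cortex membranes, with adenosine deaminase (3 units/mL) present, including a 30 min preincubation at 30 °C.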

Adenosine receptor A3 [4] = molecular target: T3, Adenosine receptor A3 (Homo sapiens, UniProt P0DMS8); experiment: as §3; format: cell-based, HEK293; procedure, shortened: as §4
T3 sequence (P0DMS8 whole entry): T2 sequence (whole entry)

[5] = molecular target: Adenosine receptor A2a (Rattus norvegicus) (UniProt P30543); experiment: Displacement of specific [3H]-CGS- 21680 binding to Adenosine A2A receptor in rat striatal membranes; format: cell membranes; parameters: concentration or dose not given beside the values; settings: Membrane, concentration not given here
Procedure, shortened: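 Rat striatal membranes labelled with [3H]CGS 21680 for A2A binding. Adenosine deaminase (3 units/mL) was present during membrane preparation, during a 30 min preincubation at 30 °C, and during radioligand incubation. Competitors were dissolved in DMSO and diluted in buffer (DMSO ≤2%).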

[6] = molecular target: T4, Adenosine receptor A1 (Rattus norvegicus) (UniProt P25099); experiment: as §1; format: cell membranes; settings: concentration not given here; procedure, shortened: as §2
T4 sequence (whole entry): T1 sequence (P25099 whole entry)

Rattus norvegicus [7] = species on record: Rattus norvegicus; experiment: Ratio of the binding affinities against rat A3 receptor / rat A3 receptor, Ki(rA1) / Ki (rA3).; procedure, shortened: as §5
Rattus norvegicus [8] = species on record: Rattus norvegicus; experiment: Ratio of the binding affinities against rat A3 receptor / human A3 receptor, Ki(rA1) / Ki (hA3).; procedure, shortened: as §5
Adenosine receptor A3 [9] = molecular target: T5, Adenosine receptor A3 (Rattus norvegicus, UniProt P28647); experiment: Displacement of specific [125I]AB-MECA binding at rat Adenosine A3 receptor stably expressed in CHO cells; format: cell-based
T5 sequence (P28647 whole entry): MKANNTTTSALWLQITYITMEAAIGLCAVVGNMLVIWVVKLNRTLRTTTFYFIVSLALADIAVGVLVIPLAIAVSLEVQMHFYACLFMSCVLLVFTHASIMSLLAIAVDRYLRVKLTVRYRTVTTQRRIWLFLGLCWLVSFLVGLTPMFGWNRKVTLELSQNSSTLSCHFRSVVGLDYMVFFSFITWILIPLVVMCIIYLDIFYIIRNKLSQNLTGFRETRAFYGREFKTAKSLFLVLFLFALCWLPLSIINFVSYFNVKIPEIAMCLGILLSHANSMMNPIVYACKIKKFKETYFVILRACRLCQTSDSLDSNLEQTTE

Sequence of Adenosine receptor A2a (Rattus norvegicus) (P30543 whole entry): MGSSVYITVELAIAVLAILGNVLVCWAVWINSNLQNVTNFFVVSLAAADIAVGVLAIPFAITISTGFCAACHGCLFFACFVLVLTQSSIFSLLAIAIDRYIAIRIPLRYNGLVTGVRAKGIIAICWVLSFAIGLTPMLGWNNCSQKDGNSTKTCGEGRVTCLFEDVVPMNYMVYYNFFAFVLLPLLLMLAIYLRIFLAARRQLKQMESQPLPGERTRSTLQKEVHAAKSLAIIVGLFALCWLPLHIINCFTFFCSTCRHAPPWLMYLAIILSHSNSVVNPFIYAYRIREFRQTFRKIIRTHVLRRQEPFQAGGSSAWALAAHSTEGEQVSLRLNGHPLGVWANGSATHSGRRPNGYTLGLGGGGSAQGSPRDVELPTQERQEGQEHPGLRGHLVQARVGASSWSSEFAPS
Sequence of Adenosine receptor A2a (P30543 whole entry): as above

| Ki (Adenosine receptor A1) [µM] | pKi [2] | Ratio (Rattus norvegicus [3]) | Ki (Adenosine receptor A3 [4]) [µM] | Compound | other results |
| --- | --- | --- | --- | --- | --- |
| 5.94 | – | – | – | CCCOC(=O)c1c(-c2ccccc2)nc(CCO)c(C(=O)SCC)c1CCC | Ki (Adenosine receptor A2a): 29.1 µM; inhibition [1]: 16% |
| 5.68 | 6.35 | 13 | 0.446 | CCCc1c(C(=O)SCC)c(CC)nc(-c2ccccc2)c1C(=O)OCC(F)(F)C(F)(F)F | Ki (Adenosine receptor A2a): 14 µM |
| – | 6.71 | – | – | CCCc1c(C(=O)SCC)c(C)nc(-c2ccccc2)c1C(=O)OCC | – |
| – | – | – | 0.517 | CCCOC(=O)c1c(-c2ccccc2)nc(CC)c(C(=O)SCCOC2CCCCO2)c1CCC (stereo not given) | inhibition [5]: < 10%; inhibition [6]: 18% |
| – | 6.75 | – | – | CCOC(=O)c1c(C)nc(-c2ccccc2)c(C(=O)OCC)c1CC | – |
| 9.04 | 6.58 | 35 | 0.262 | CCCOC(=O)c1c(-c2ccccc2)nc(CC)c(C(=O)SCC)c1CCO | Ki (Adenosine receptor A2a): 0.0103 µM |
| – | 7.46 | – | – | CCCCc1nc(-c2ccccc2)c(C(=O)OCC)c(CC)c1C(=O)SCC | – |
| 9.8 | 6.91 | 79 | 0.124 | CCCOC(=O)c1c(-c2ccccc2)nc(CC)c(C(=O)SCC)c1CCSC(C)=O | inhibition [5]: 28% |

Second part, the compound before the results:

| Compound | Ki (Adenosine receptor A1) [µM] | pKi [2] | Ratio (Rattus norvegicus [3]) | Ki (Adenosine receptor A3 [4]) [µM] | other results |
| --- | --- | --- | --- | --- | --- |
| CCOC(=O)c1c(-c2ccccc2)nc(CCOC)c(C(=O)SCC)c1CC | – | 7.77 | – | – | – |
| CCCc1nc(-c2ccccc2)c(C(=O)OCC)c(CC)c1C(=O)SCC | – | 7.48 | – | – | – |
| CCOC(=O)c1c(C2CCCC2)nc(CC)c(C(=O)SCC)c1CC | – | 5.47 | – | – | – |
| CCCOC(=O)c1c(-c2ccccc2)nc(CC)c(C(=O)SCCF)c1CCC | 8.22 | 7.26 | 150 | 0.0551 | Ki (Adenosine receptor A2a): 24.8 µM |
| CCCOC(=O)c1c(-c2ccccc2)nc(CC)c(C(=O)SCC2COC(C)(C)O2)c1CCC (stereo not given) | – | – | 2.2 | 2.64 | inhibition [5]: < 10% |
| CCCOC(=O)c1c(C)nc(-c2ccccc2)c(C(=O)OCC)c1C | – | 6.67 | – | – | – |
| CCOC(=O)c1c(-c2ccccc2)nc(C2CCC2)c(C(=O)SCC)c1CC | – | 6.84 | – | – | – |
| CCCOC(=O)c1c(CCC)c(C(=O)SCC)c(CC)[n+](C)c1-c1ccccc1 | – | 5.59 | > 50 | – | inhibition [5]: < 10%; inhibition [6]: < 10%; Ratio (Rattus norvegicus [7]): > 23; Ratio (Rattus norvegicus [8]): 2.1; Ki (Adenosine receptor A3 [9]): 4.26 µM |
| CCOC(=O)c1c(-c2cccc(Cl)c2)nc(CC)c(C(=O)SCC)c1CC | – | 7.87 | – | – | – |
| CCCOC(=O)c1c(-c2ccccc2)nc(CC)c(C(=O)SCC(F)(F)F)c1CCC | 8.29 | 7.74 | 460 | 0.0181 | Ki (Adenosine receptor A2a): 6.14 µM; Ratio (Rattus norvegicus [7]): 17; Ratio (Rattus norvegicus [8]): 27; Ki (Adenosine receptor A3 [9]): 0.495 µM |
| CCCOC(=O)c1c(-c2cccc(Cl)c2)nc(CC)c(C(=O)SCCC)c1CC | – | 8.1 | – | – | – |
| CCOC(=O)c1c(C)nc(C2CCC2)c(C(=O)OCc2ccccc2)c1C#Cc1ccccc1 | – | 5.62 | – | – | – |
| CCCOC(=O)c1c(-c2ccccc2)nc(CC)c2c1CCOC2=O | 11.2 | – | – | – | inhibition [5]: 20%; inhibition [1]: < 10% |
| CCCOC(=O)c1c(-c2cccc(F)c2)nc(CC)c(C(=O)SCC)c1CCC | 8.2 | 7.54 | 280 | 0.0289 | Ki (Adenosine receptor A2a): 28.1 µM |
| CCSC(=O)c1c(CC)nc(-c2ccccc2)c(C(=O)OCCO)c1CC | – | 6.73 | – | – | – |
| CCOC(=O)c1c(-c2ccccc2)nc(C)c(C(=O)SCCOC)c1CC | – | 6.78 | – | – | – |
